Results on 4 molecules are retold here after ChEMBL document CHEMBL1124394, “Synthesis and biological evaluation of 14-alkoxymorphinans. 2. (-)-N-(cyclopropylmethyl)-4,14-dimethoxymorphinan-6-one, a selective mu opioid receptor antagonist” (J Med Chem, 1989).

Values joined by “and” are separate entries in the source; they are usually repeats but may differ in a detail not shown here. Identical values can stand only once.

The target in test [1] is Kappa-type opioid receptor (Cavia porcellus) (UniProt P41144).
Test [2] has as its target Kappa-type opioid receptor (Mus musculus) (UniProt P33534). The conditions noted are these: Vas deferens.
Test [3] addresses Mu-type opioid receptor (Mus musculus) (UniProt P42866). The settings on record: Vas deferens.
Test [4] addresses Mu-type opioid receptor (Cavia porcellus) (UniProt P97266).
Test [5] addresses Delta-type opioid receptor (Mus musculus) (UniProt P32300). The settings on record: Vas deferens.
Test [6] has as its system Oryctolagus cuniculus. Kind of test: Percent change of rate in the respiratory activity was measured in rabbit at the 1 mg/kg dose given intravenously. The settings on record: route intravenous. It is filed as functional. In outline: (§1)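 Rabbits were dosed iv in saline (1.5 mL/kg); 1 N HCl was sometimes added to dissolve the compound. Percent change (±SE) in respiratory volume and rate was recorded.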

Test [7] has as its target Delta-type opioid receptor (Rattus norvegicus) (UniProt P33533). The settings on record: Vas deferens.
Test [8] deals with Mu-type opioid receptor (Rattus norvegicus) (UniProt P33535). The conditions noted are these: Vas deferens.
For test [9], the system named is Oryctolagus cuniculus. As to the kind of experiment: Percent change of volume in the respiratory activity was measured in rabbit at the 1 mg/kg dose given intravenously. The class given is functional. The settings on record: route intravenous. In outline: as §1
For another test, the target named is Opioid receptor (Rattus norvegicus, UniProt P33533+P34975+P33535). As to the kind of experiment: Inhibition of [3H]naloxone binding to opioid receptor in presence of NaCl. The class given is protein assay. The essentials:
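Rat (male F1-albino, 140–180 g) whole brain minus cerebellum, homogenised in ice-cold 50 mmol/L Tris-HCl pH 7.4 with NaCl, centrifuged 18000g 10 min and rehomogenised. Nonspecific binding defined with 1 μmol/L levallorphan. Competitor tested at ≥5 concentrations in duplicate, two independent runs. IC50 taken graphically or from a least-squares sigmoid fit.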

The subject of test [10] is Mus musculus. As to the kind of experiment: Percent reduction of analgesia induced by U-50,488 at 15 mg/kg after sc administration was measured in mice. It is filed as functional. The conditions noted are these: route subcutaneous. In outline:
(§2)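 Mice received the opioid agonist sc (morphine 10 mg/kg or U-50,488 15 mg/kg), then the test compound sc 20 min later in saline (10 mL/kg). Writhing was then induced with acetic acid. Read-out was percent reduction of agonist-induced analgesia.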

Test [11] relates to Oryctolagus cuniculus. As to the kind of experiment: Percent change of rate in the respiratory activity was measured in rabbit at the 0.1 mg/kg dose given intravenously. It is filed as functional. The settings on record: route intravenous. The essentials: as §1
Test [12] relates to Oryctolagus cuniculus. Kind of test: Percent change of volume in the respiratory activity was measured in rabbit at the 0.1 mg/kg dose given intravenously. The class given is functional. The conditions noted are these: route intravenous. In outline: as §1
The subject of test [13] is Mus musculus. As to the kind of experiment: Percent reduction of analgesia induced by morphine at 10 mg/kg after sc administration was measured in mice. It is filed as functional. The conditions noted are these: route subcutaneous. The essentials:
as §2

In test [14] the test system is Oryctolagus cuniculus. Kind of test: Percent change of rate in the respiratory activity was measured in rabbit at 0.1 mg/kg dose given intravenously. The class given is functional. The conditions noted are these: route intravenous. In outline: as §1

Mu-type opioid receptor (Cavia porcellus), sequence (P97266 whole entry): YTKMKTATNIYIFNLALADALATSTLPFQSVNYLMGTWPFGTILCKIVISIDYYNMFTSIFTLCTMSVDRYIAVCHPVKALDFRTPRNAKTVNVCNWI
Mu-type opioid receptor (Mus musculus), sequence (P42866 whole entry): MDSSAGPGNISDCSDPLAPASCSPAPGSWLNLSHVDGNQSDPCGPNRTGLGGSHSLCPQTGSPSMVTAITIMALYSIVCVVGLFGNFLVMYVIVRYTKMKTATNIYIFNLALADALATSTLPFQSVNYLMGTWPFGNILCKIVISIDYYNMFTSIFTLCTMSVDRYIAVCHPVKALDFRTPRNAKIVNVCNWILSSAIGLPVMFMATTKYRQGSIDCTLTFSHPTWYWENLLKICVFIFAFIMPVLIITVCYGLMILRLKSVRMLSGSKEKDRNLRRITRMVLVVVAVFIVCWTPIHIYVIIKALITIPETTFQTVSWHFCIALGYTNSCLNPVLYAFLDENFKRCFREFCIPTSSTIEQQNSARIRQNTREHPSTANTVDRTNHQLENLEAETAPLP
Delta-type opioid receptor (Rattus norvegicus), sequence (P33533 whole entry): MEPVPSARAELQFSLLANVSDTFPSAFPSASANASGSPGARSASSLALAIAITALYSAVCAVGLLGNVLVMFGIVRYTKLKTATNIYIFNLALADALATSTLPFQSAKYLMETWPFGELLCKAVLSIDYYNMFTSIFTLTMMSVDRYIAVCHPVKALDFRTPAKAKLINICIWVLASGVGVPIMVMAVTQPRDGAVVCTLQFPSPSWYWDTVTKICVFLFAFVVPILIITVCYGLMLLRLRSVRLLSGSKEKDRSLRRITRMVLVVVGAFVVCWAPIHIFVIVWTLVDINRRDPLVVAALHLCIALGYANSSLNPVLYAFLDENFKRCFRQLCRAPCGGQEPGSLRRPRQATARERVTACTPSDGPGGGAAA
Delta-type opioid receptor (Mus musculus), sequence (P32300 whole entry): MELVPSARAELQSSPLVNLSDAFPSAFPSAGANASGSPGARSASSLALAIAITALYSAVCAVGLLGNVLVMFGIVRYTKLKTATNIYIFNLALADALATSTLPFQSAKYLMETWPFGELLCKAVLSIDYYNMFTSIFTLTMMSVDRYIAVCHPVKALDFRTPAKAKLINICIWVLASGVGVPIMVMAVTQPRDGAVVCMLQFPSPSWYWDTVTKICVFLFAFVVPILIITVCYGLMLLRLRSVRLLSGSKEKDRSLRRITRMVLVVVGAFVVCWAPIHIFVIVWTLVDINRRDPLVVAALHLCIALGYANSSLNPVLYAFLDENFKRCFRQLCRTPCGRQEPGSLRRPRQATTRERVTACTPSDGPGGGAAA
Kappa-type opioid receptor (Cavia porcellus), sequence (P41144 whole entry): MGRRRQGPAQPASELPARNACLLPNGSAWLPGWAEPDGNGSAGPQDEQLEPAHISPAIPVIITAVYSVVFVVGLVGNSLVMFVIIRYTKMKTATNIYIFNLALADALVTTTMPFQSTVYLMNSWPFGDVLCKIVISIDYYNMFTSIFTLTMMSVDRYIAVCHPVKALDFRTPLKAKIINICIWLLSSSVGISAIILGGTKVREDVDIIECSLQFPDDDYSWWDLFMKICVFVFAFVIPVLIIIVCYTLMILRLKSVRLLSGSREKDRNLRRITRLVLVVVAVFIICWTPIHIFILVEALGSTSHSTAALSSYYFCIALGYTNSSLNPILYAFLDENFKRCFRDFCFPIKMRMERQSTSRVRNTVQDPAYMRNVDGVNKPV
Mu-type opioid receptor (Rattus norvegicus), sequence (P33535 whole entry): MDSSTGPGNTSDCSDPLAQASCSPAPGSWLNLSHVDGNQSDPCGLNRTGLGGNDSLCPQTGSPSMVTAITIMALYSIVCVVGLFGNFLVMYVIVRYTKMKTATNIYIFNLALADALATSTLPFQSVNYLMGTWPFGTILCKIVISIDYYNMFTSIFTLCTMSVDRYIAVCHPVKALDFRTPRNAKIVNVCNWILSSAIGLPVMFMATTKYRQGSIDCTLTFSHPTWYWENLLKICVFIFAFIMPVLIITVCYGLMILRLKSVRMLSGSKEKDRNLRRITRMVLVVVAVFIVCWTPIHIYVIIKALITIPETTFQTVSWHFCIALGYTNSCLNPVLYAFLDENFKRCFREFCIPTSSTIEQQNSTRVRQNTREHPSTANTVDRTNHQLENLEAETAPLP
Kappa-type opioid receptor (Mus musculus), sequence (P33534 whole entry): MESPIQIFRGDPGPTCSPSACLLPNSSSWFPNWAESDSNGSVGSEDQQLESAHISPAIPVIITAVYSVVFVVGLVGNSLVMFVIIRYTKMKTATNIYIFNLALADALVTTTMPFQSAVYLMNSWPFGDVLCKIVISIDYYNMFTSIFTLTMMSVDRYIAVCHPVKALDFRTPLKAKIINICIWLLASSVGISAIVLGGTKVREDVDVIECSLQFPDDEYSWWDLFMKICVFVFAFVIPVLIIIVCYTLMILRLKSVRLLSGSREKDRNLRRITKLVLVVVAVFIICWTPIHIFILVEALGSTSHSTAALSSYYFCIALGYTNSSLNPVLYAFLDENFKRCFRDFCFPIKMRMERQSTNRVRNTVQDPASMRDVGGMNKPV

On to `COc1cccc2c1[C@]13CCN(CC4CC4)[C@H](C2)[C@]1(OC)CCC(=O)C3` [CYPRODIME], for which the Ke in test [1] worked out at 1160 nM; in [2] it was 1550 nM; in [3], 55.4 nM; in test [4], 31 nM; in test [5], 6.11 µM; in test [7] it was 4.56 µM. Also, the Ke in test [8] was found to be 61.6 nM. In addition, in the test with Oryctolagus cuniculus [6], the Rate change is -6.9%. The same molecule registered a Volume change in the test with Oryctolagus cuniculus [9] of 21%.

Regarding `C=CCN1CC[C@]23CCCC[C@H]2[C@H]1Cc1ccc(O)cc13` [LEVALLORPHAN], the half-maximal inhibitory concentration (IC50) at Opioid receptor was 1.1 nM and 0.54 nM.

Turning to `C=CCN1CC[C@]23c4c5ccc(O)c4O[C@H]2C(=O)CC[C@@]3(O)[C@H]1C5` [NALOXONE], the Reduction is 83% in the test with Mus musculus [10] and 87% in the test on Mus musculus [13]. Besides, the Rate change with Oryctolagus cuniculus [11] is 7.3%. The Volume change in the test with Oryctolagus cuniculus [12] is 23%.

For the molecule `O=C1CC[C@@]2(O)[C@H]3Cc4ccc(O)c5c4[C@@]2(CCN3CC2CC2)[C@H]1O5` [NALTREXONE], the Reduction in the test on Mus musculus [10] was found to be 19%; in the test with Mus musculus [13] it was 94%. Besides, the Rate change in the test on Oryctolagus cuniculus [14] is reported as 7.5%.

One may read the IC50 as the point on the concentration scale where inhibition reaches its midpoint.
